MT1-MMP txn act: activates MT1-MMP transcription | AID 750 | actives 0.16% (n = 86,000) | HT1080 MT1-MMP promoter luciferase reporter, luminescence, overnight; stronger effect = higher value | activation factor at 10 µM;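 active = activation factor of at least 2 for MT1-MMP transcription at 10 µM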
RORA act: activates the human nuclear receptor RORA | activation, % at 10 µM | actives 1.5% (n = 65,000) | CHO-K1 Gal4-RORA LBD luciferase reporter, luminescence; percent increase over mock-subtracted basal signal | P35398;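 active = activation above the mean of all tested compounds plus 3 SD, cut at about 49% in these data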;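 also: 0% = DMSO-treated RORA cells and 100% = added signal equal to DMSO minus mock-transfected cells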
Target sequence (P35398 whole entry, looked up, the tested form may be a part): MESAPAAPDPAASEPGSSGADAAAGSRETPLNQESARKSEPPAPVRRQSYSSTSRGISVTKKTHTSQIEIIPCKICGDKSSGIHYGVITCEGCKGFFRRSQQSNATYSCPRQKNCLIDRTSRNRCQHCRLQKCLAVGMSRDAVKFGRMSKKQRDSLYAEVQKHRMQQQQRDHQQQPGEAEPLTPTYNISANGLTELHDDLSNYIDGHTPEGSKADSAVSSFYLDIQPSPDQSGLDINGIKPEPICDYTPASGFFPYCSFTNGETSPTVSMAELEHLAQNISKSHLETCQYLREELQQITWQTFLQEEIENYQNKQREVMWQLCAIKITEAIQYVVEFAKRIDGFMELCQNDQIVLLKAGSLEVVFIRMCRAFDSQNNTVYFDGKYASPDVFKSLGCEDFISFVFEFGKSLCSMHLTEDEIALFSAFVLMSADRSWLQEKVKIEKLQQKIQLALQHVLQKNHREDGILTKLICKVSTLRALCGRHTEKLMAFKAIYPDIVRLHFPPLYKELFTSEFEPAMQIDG
Jurkat tox 60K: cytotoxic compounds reducing Jurkat cell viability | Jurkat E6.1 viability, ATP luminescence, 48 h | inhibition, % at 4 µM | actives 1.2% (n = 56,000) | AID 463;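 active = inhibition above the mean inhibition of all tested compounds plus 3 SD, cut at about 28% in these data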
HEK293 NFkB inh: lowers PMA/ionomycin-induced NF-kB signal in HEK293 cells; actives 0.21% (n = 62,000); inhibition, % at 3 µM; HEK-293 NF-kB luciferase reporter, luminescence;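 active = inhibition above the mean of all tested compounds plus 3 SD, cut at about 40% in these data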;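 also: 0% = stimulated DMSO wells and 100% = 10 µM reference inhibitor 5653914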
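System: NF-kB luciferase reporter HEK-293 cells | Replication: Single test | Control set: DMSO vs reference inhibitor | Evaluation: % inhibition | Schedule: 1 h pretreatment, 16 h stimulation, 37 °C | Probe or stimulus: PMA with ionomycin | Compound dosing: One dose, 3 µM | Detection: Luciferase luminescence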
SF1 activator: activates the human nuclear receptor SF-1; Q13285; CHO-K1 Gal4-SF-1 LBD luciferase reporter; % increase over DMSO SF-1-specific signal; activation, % at 10 µM; actives 1.9% (n = 65,000);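 active = activation above the mean activation of all tested compounds plus 3 SD, cut at about 50% in these data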
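Material: Transient Gal4-SF-1 LBD reporter, CHO-K1 | Input: 4,000 cells/well | Dosing: One dose, 10 µM compound, 1% DMSO | Incubation: 20 h compound treatment, 37 °C | Detection: SteadyLite luciferase luminescence | Evaluation: Percent activation relative to DMSO median and mock-transfected background | Benchmarks: DMSO-treated SF-1-transfected cells as negative, DMSO-treated mock-transfected cells lacking SF-1 as background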
Numbers without * were called inactive; · = no result shown. Shown are actives, neighbours in structure and some others; about 2.9% of the full set was active somewhere.

SMILES	MT1-MMP txn act	RORA act	Jurkat tox 60K	HEK293 NFkB inh	SF1 activator
Cc1csc(NC(=O)c2cc3c(s2)CCC3)n1	0.3	-3.6	·	-24.4	-12.0
Cc1occc1C(=O)Nc1sc2c(c1C(N)=O)CCCCC2	1.4	27.2	1.5	1.6	58.5*
Cc1c(C(=O)OCCOC(C)C)[nH]c2c1C(=O)CC(c1ccco1)C2 (stereo not drawn)	0.3	-23.5	100.3*	48.2*	-39.8
O=C(c1ccccc1)c1nc2ccccc2n(CCCn2c(=O)c(C(=O)c3ccccc3)nc3ccccc32)c1=O	1.2	·	·	·	·
CCN(Cc1ccccc1)S(=O)(=O)c1ccc(C(=O)Nc2nnc(C3CC3)o2)cc1	1.2	-11.5	101.0*	2.6	-19.6
CCCC(=O)Nc1c(C)nn(C(=O)CCC)c1C	1.2	11.6	-2.0	13.8	-3.9
N#Cc1c(NC(=O)CSc2nc(N)cc(=O)[nH]2)sc2c1CCCCCC2	0.9	-52.2	55.7*	11.0	-42.3
CC(=O)c1c(C)[nH]c(C(=O)NCCC2=CCCCC2)c1C	0.8	68.6*	6.7	-20.1	84.3*
NC(=O)c1cc2n(n1)C(C(F)(F)F)CC(c1ccco1)N2 (stereo not drawn)	·	6.7	0.6	4.1	0.2
Cc1ccc(C2CC(=O)Nc3cc4c(cc32)OCO4)o1 (stereo not drawn)	1.2	·	·	·	·
COCCOC(=O)c1[nH]c2c(c1C)C(=O)CC(c1ccco1)C2 (stereo not drawn)	0.3	7.4	92.0*	38.7	-12.2
O=C(COc1ccccc1)Nc1nc2ccccc2[nH]1	1.4	55.1*	-0.8	1.2	60.3*
Cc1nc2cc(NCc3nc4ccccc4n3Cc3ccccc3)ccc2n1C	1.1	50.4*	9.3	-12.2	23.2
COCCCNC(=O)c1cc2c(=O)n(C)c3ccccc3c2n1C	1	60.3*	14.9	2.3	38.5
O=C(Nc1cccc2ccccc12)c1cnccn1	1.6	15.4	-2.1	-9.9	62.7*
Cc1occc1C(=O)Nc1ccc2ccccc2c1	0.9	120.2*	2.2	-39.2	47.5
O=c1c2ccccc2nnn1CSc1nnc2ccccn12	1.5	23.4	-3.1	-35.5	77.6*
CC(O)c1cccc(NC2=CC(=O)CC(C)(C)C2)c1 (stereo not drawn)	1.1	-4.6	-2.6	5.9	4.5
Cc1cccc(N2CCN(C(=O)c3ccc(CS(=O)(=O)c4ccccc4C)o3)CC2C)c1 (stereo not drawn)	0.5	0.8	94.1*	41.9*	11.3
Clc1ccc(-c2nnc3n2CCCCC3)cc1	1.1	·	·	·	·
Cc1cccc(NCc2nc3ccccc3n2Cc2ccccc2)c1	1.4	·	·	·	·
Cc1cc(C)cc(NS(=O)(=O)c2ccc3[nH]cc(C(=O)NCc4ccco4)c(=O)c3c2)c1	1.1	-11.1	47.8*	18.2	0.1
COc1cccc(C(=O)Nc2ccc(NC(C)=O)cn2)c1	1.4	16.4	0.5	8.5	35.0
Nc1ccc(O)c(-c2nc3ccccc3s2)c1	2.1*	22.3	-0.2	-6.6	39.8
Cc1cc(-c2ccccc2)nc(N(C)NC(=O)c2ccc(Cl)cc2)c1S(C)(=O)=O	1.1	·	·	·	·
SMILES	MT1-MMP txn act	RORA act	Jurkat tox 60K	HEK293 NFkB inh	SF1 activator
O=C(Nc1nnc(CCc2ccccc2)s1)c1ccco1	1.3	53.5*	-3.9	0.6	32.4
Cc1ccc(N2C(=O)c3ccc(N)cc3C2=O)cc1	1.9	55.3*	-2.8	-26.3	47.4
CC(=O)c1cccc(NC(=O)c2cc3ccccn3n2)c1	1.1	28.4	4.5	-2.5	29.5
CCN(CC)c1ccc(C=N/C(C#N)=C(\N)C#N)cc1	1.1	28.0	5.1	-25.8	56.8*
C=CCN(C)CCCNC(=O)/C=N/O	1	-4.1	·	·	-5.7
COc1cccc(C2=NOC(C(=O)NCc3ccc(F)cc3)C2)c1 (stereo not drawn)	1.2	-3.8	-5.4	-1.9	7.5
O=C1CN(C(=O)c2ccccn2)c2ccccc2N1	1.1	-6.1	·	1.0	4.2
COc1cc2c(C)nc3onc(-c4ccccc4)c3c2cc1OC	1	6.2	10.5	3.0	-4.9
CC(C)CC1NC(=O)N(CC(=O)c2ccc3c(c2)OCCO3)C1=O (stereo not drawn)	1.2	57.4*	·	-18.4	83.9*
Cc1nnc(NC(=O)c2ccc(S(=O)(=O)N(C)Cc3ccccc3)cc2)o1	1.1	-9.8	11.0	20.5	-22.1
CCCCC1CC1C(=O)Nc1ccc(OC)c(OC)c1 (stereo not drawn)	1.2	1.0	·	·	-3.2
CCOc1ccc(C2CC(=O)c3c([nH]c(C(=O)OC)c3C)C2)cc1OC (stereo not drawn)	·	12.6	·	7.8	3.9
COCc1nnc(NC(=O)c2ccc(S(=O)(=O)N(C)C3CCCCC3)cc2)o1	1.3	-14.0	10.0	26.0	-0.7
CCn1nnnc1SCC(=O)Nc1nc2ccc(OC)cc2s1	1.1	·	·	·	·
O=C(Cc1cn2ccsc2n1)OCc1ccccc1	1	5.7	24.4	2.0	10.6
